ChEMBL document CHEMBL3297682, “Synthesis and anticancer activity of γ-(triazolyl ethylidene)butenolides and polyfunctional pyrrolinones” (Eur J Med Chem, 2014)
Active and inactive are the calls of the source. No cut-off for these calls is given here.

Tests used:
HEK293 = assay: Cytotoxicity against human HEK293 cells after 24 hrs by MTT assay; assay type: cell-based; conditions: HEK293, 24 h
Summary of the method: (§1)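 1×10^4 cells/well seeded in DMEM with 10% FBS and antibiotic-antimycotic, grown 24 h at 37 °C under 5% CO2. Compounds diluted in phenol red-free DMEM with 2% FBS and given for 24 h, with vehicle control. MTT (5 mg/mL, 20 µL) added for 3 h. Formazan dissolved in DMSO, absorbance read at 570 nm. IC50 is the concentration giving 50% growth inhibition.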

HCT-116 = assay: Antiproliferative activity against human HCT116 cells after 24 hrs by MTT assay; assay type: functional, cell-based; conditions: HCT-116, 24 h; summary of the method: as §1
PC-3 = assay: Antiproliferative activity against human PC3 cells after 24 hrs by MTT assay; assay type: functional, cell-based; conditions: PC-3, 24 h; summary of the method: as §1
MCF7 = assay: Antiproliferative activity against human MCF7 cells after 24 hrs by MTT assay; assay type: functional, cell-based; conditions: MCF7, 24 h; summary of the method: as §1
U-937 = assay: Antiproliferative activity against human U937 cells after 24 hrs by MTT assay; assay type: functional, cell-based; conditions: U-937, 24 h; summary of the method: as §1
MDA-MB-231 [1] = assay: Antiproliferative activity against human MDA-MB-231 cells after 24 hrs by MTT assay; assay type: functional, cell-based; conditions: MDA-MB-231, 24 h; summary of the method: as §1
MDA-MB-231 [2] = assay: Induction of reactive oxygen species production in human MDA-MB-231 cells after 24 hrs by DCFH-DA dye based flow cytometry; assay type: functional, cell-based
Summary of the method: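 MDA-MB-231 cells (1×10^6) seeded 24 h in six-well plates, then treated 24 h. Cells harvested, washed in PBS and fixed in absolute methanol. Cells resuspended in PBS with 15 µg/mL DCFH-DA for 30 min in the dark, then pelleted, taken up in PBS, and fluorescence read by flow cytometry.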

SMILES | IC50 (HEK293) | IC50 (HCT-116) | IC50 (PC-3) | IC50 (MCF7) | IC50 (U-937) | IC50 (MDA-MB-231 [1]) | Activity (MDA-MB-231 [2])
COC1=C(OC)/C(=C/Cn2cc(CO)nn2)OC1=O | > 100 µM | > 100 µM | > 100 µM | 35 µM | > 100 µM | > 100 µM | 
CC(C)(C)c1ccc(-c2cn(CCC3(O)NC(=O)C(OCc4ccccc4)=C3OCc3ccccc3)nn2)cc1 (stereo not given) | > 100 µM | > 100 µM | 43 µM | 25.1 µM | 56.5 µM | > 100 µM | 
CCCc1cn(CCC2(O)C(OCc3ccccc3)=C(OCc3ccccc3)C(=O)N2CCC)nn1 (stereo not given) | 90 µM | > 100 µM | 35 µM | > 100 µM | > 100 µM | > 100 µM | 
O=C1NC(O)(CCn2cc(C3=CCCCC3)nn2)C(OCc2ccccc2)=C1OCc1ccccc1 (stereo not given) | 70 µM | > 100 µM | 67.2 µM | > 100 µM | > 100 µM | 13.1 µM | Active
CC(C)(C)c1ccc(-c2cn(CCC3(O)C(OCc4ccccc4)=C(OCc4ccccc4)C(=O)N3CCc3ccccc3)nn2)cc1 (stereo not given) | 71 µM | > 100 µM | 65.5 µM | 32 µM | 60.2 µM | > 100 µM | 
CCCCc1cn(C/C=C2\OC(=O)C(OCc3ccccc3)=C2OCc2ccccc2)nn1 | > 100 µM | 64.3 µM | > 100 µM | > 100 µM | > 100 µM | > 100 µM | 
COC1=C(OC)/C(=C/Cn2cc(-c3ccccn3)nn2)OC1=O | > 100 µM | > 100 µM | > 100 µM | > 100 µM | > 100 µM | > 100 µM | 
Cc1ccc(-c2cn(C/C=C3\OC(=O)C(OCc4ccccc4)=C3OCc3ccccc3)nn2)cc1 | > 100 µM | > 100 µM | > 100 µM | > 100 µM | > 100 µM | > 100 µM | 
CCCc1cn(C/C=C2/C(OCc3ccccc3)=C(OCc3ccccc3)C(=O)N2CCC)nn1 | 82 µM | > 100 µM | > 100 µM | 66.8 µM | 80.5 µM | > 100 µM | 
COC1=C(OC)/C(=C/Cn2cc(C3CC3)nn2)OC1=O | > 100 µM | > 100 µM | > 100 µM | > 100 µM | > 100 µM | > 100 µM | 
O=C1O/C(=C\Cn2cc(Cc3ccccc3)nn2)C(OCc2ccccc2)=C1OCc1ccccc1 | 70 µM | 83.1 µM | 71.3 µM | 40 µM | > 100 µM | 29.2 µM | Active
O=C1O/C(=C\Cn2cc(-c3ccccc3)nn2)C(OCc2ccccc2)=C1OCc1ccccc1 | > 100 µM | > 100 µM | > 100 µM | > 100 µM | > 100 µM | 44 µM | 
CC/C(=C(\c1ccccc1)c1ccc(OCCN(C)C)cc1)c1ccccc1 [TAMOXIFEN] | 50 µM |  | 7 µM | 6 µM |  | 14 µM | 
CCCCCCCCN1C(=O)C(OCc2ccccc2)=C(OCc2ccccc2)/C1=C/Cn1cc(-c2ccccn2)nn1 | 83 µM | > 100 µM | > 100 µM | 46.2 µM | 90.2 µM | > 100 µM | 
CCCCCCc1cn(C/C=C2\OC(=O)C(OC)=C2OC)nn1 | > 100 µM | > 100 µM | > 100 µM | > 100 µM | > 100 µM | 74.7 µM | 
O=C1NC(O)(CCn2cc(Cc3ccccc3)nn2)C(OCc2ccccc2)=C1OCc1ccccc1 (stereo not given) | 86 µM | 51.2 µM | > 100 µM | 39.2 µM | > 100 µM | > 100 µM | 
O=C1O/C(=C\Cn2cc(-c3ccccn3)nn2)C(OCc2ccccc2)=C1OCc1ccccc1 | > 100 µM | > 100 µM | > 100 µM | > 100 µM | 70.2 µM | > 100 µM | 
COC1=C(OC)/C(=C/Cn2cc(-c3ccccc3)nn2)OC1=O | > 100 µM | > 100 µM | > 100 µM | > 100 µM | > 100 µM | > 100 µM | 
Cc1ccc(-c2cn(CCC3(O)NC(=O)C(OCc4ccccc4)=C3OCc3ccccc3)nn2)cc1 (stereo not given) | 45 µM | 74.3 µM | 84.2 µM | 24 µM | 54 µM | 82.2 µM | 
CCCc1cn(C/C=C2\OC(=O)C(OCc3ccccc3)=C2OCc2ccccc2)nn1 | > 100 µM | > 100 µM | > 100 µM | > 100 µM | > 100 µM | > 100 µM | 
COC1=C(OC)/C(=C/Cn2cc(CCCCO)nn2)OC1=O | > 100 µM | > 100 µM | > 100 µM | 35 µM | > 100 µM | 87.5 µM | 
COC1=C(OC)/C(=C/Cn2cc(-c3ccc(C(C)(C)C)cc3)nn2)OC1=O | > 100 µM | > 100 µM | > 100 µM | > 100 µM | 30 µM | > 100 µM | 
O=C1O/C(=C\Cn2cc(C3CC3)nn2)C(OCc2ccccc2)=C1OCc1ccccc1 | > 100 µM | > 100 µM | > 100 µM | > 100 µM | > 100 µM | > 100 µM | 
CCCCCc1cn(C/C=C2\OC(=O)C(OCc3ccccc3)=C2OCc2ccccc2)nn1 | > 100 µM | > 100 µM | > 100 µM | > 100 µM | > 100 µM | > 100 µM | 
O=C1O/C(=C\Cn2cc(CCCCO)nn2)C(OCc2ccccc2)=C1OCc1ccccc1 | > 100 µM | > 100 µM | > 100 µM | 53.6 µM | > 100 µM | > 100 µM | 
CCCCCCCCN1C(=O)C(OCc2ccccc2)=C(OCc2ccccc2)C1(O)CCn1cc(-c2ccccn2)nn1 (stereo not given) | > 100 µM | > 100 µM | 80.3 µM | 24.3 µM | 84.2 µM | > 100 µM | 
COC1=C(OC)/C(=C/Cn2cc(Cc3ccccc3)nn2)OC1=O | > 100 µM | > 100 µM | > 100 µM | > 100 µM | > 100 µM | > 100 µM | 
O=C1O/C(=C\Cn2cc(C3=CCCCC3)nn2)C(OCc2ccccc2)=C1OCc1ccccc1 | > 100 µM | > 100 µM | 55.6 µM | > 100 µM | > 100 µM | > 100 µM | 
CC(C)(C)c1ccc(-c2cn(C/C=C3\OC(=O)C(OCc4ccccc4)=C3OCc3ccccc3)nn2)cc1 | > 100 µM | > 100 µM | > 100 µM | > 100 µM | > 100 µM | 51.2 µM | 
CCCCCC(O)c1cn(C/C=C2\OC(=O)C(OC)=C2OC)nn1 (stereo not given) | 80 µM | > 100 µM | > 100 µM | > 100 µM | > 100 µM | 35.5 µM | 
